ChEMBL document CHEMBL1124988, “Synthesis and antimicrobial and cytotoxic activities of pyrrole-containing analogues of trichostatin A” (J Med Chem, 1990)
Values after ≈ are worked out from the molar mass of the structure shown.

Legend:
[1] = system: Vero; test: Maximum nontoxic dose that allow exponential cell growth for three cell cycles; assay type: functional, Chlorocebus sabaeus
Summary of the method: (§1)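 Exponentially growing Vero cells were exposed to a range of compound concentrations for three cell cycles (3 days) at 37 °C in 5% CO2. Viable cells were counted by hemocytometer in duplicate samples. MNTD is the highest concentration still allowing exponential growth. TD50 is the concentration halving cell number versus untreated controls.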

[2] = system: Human alphaherpesvirus 1; test: Effective dose required for antiviral activity against HSV-1 virus; assay type: functional; conditions: read-out: ED50 (the source's name)
Summary of the method: (§2)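 Plaque-reduction assay in Vero cells. Dose-response lines were drawn by linear regression, and ED50 is the concentration giving 50% fewer plaques than untreated, virus-infected controls.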

[3] = system: African swine fever virus; test: Effective dose required for antiviral activity against ASFV virus; assay type: functional; conditions: read-out: ED50 (the source's name)
[4] = Toxic dose that reduced by 50% the number of cells with respect to untreated controls.; assay type: toxicity, cell-based; conditions: chlorocebus sabaeus, Vero cells; read-out: TD50 (the source's name); summary of the method: as §1
[5] = system: Vaccinia virus; test: Effective dose required for antiviral activity against Vaccinia virus; assay type: functional; conditions: Orthopoxvirus vaccinia; read-out: ED50 (the source's name)
[6] = system: unidentified adenovirus; test: Effective dose required for antiviral activity against adeno virus; assay type: functional; conditions: read-out: ED50 (the source's name); summary of the method: as §2
[7] = system: Vesicular stomatitis virus; test: Effective dose required for antiviral activity against VSV virus; assay type: functional; conditions: read-out: ED50 (the source's name)

Structure (SMILES) | MNTD [1] | EC50 [2] | EC50 [3] | CC50 [4] | EC50 [5] | EC50 [6] | EC50 [7]
CCOC(=O)/C=C/c1cc(C(=O)c2ccc(Cl)cc2)cn1C | 250 µg/mL | 350 µg/mL (≈ 1100 µM) | > 500 µg/mL | 500 µg/mL (≈ 1570 µM) | 500 µg/mL (≈ 1570 µM) | 30 µg/mL (≈ 94.4 µM) | > 1000 µg/mL
Cn1cc(C(=O)c2ccc(-n3ccnc3)cc2)cc1/C=C/C(=O)O | 125 µg/mL | > 250 µg/mL | 250 µg/mL (≈ 778 µM) | > 250 µg/mL | > 250 µg/mL | 250 µg/mL (≈ 778 µM) | 250 µg/mL (≈ 778 µM)
Cn1cc(C(=O)c2ccccc2)cc1/C=C/C(=O)NO | 15 µg/mL | > 30 µg/mL | > 30 µg/mL | 30 µg/mL (≈ 111 µM) | > 30 µg/mL | > 30 µg/mL | > 30 µg/mL
Nc1ncnc2c1ncn2[C@@H]1O[C@H](CO)[C@@H](O)[C@@H]1O [VIDARABINE] | 6 µg/mL | 10 µg/mL (≈ 37.4 µM) | 40 µg/mL (≈ 150 µM) | 10 µg/mL (≈ 37.4 µM) | 16 µg/mL (≈ 59.9 µM) |  | > 10 µg/mL
CCOC(=O)/C=C/c1cc(C(=O)c2ccc(N(C)C)cc2)cn1C | 2 µg/mL | 15 µg/mL (≈ 46 µM) | 8 µg/mL (≈ 24.5 µM) | 4 µg/mL (≈ 12.3 µM) | 15 µg/mL (≈ 46 µM) | 15 µg/mL (≈ 46 µM) | 8 µg/mL (≈ 24.5 µM)
CCOC(=O)/C=C/c1cc(C(=O)c2ccc(-n3ccnc3)cc2)cn1C | 15 µg/mL | 500 µg/mL (≈ 1430 µM) | 30 µg/mL (≈ 85.9 µM) | 30 µg/mL (≈ 85.9 µM) | > 500 µg/mL | 15 µg/mL (≈ 42.9 µM) | 500 µg/mL (≈ 1430 µM)
Cn1cc(C(=O)c2ccc(F)cc2)cc1/C=C/C(=O)NO | 8 µg/mL | 10 µg/mL (≈ 34.7 µM) | 12 µg/mL (≈ 41.6 µM) | 15 µg/mL (≈ 52 µM) | 15 µg/mL (≈ 52 µM) | > 50 µg/mL | > 50 µg/mL
Nc1nc2c(ncn2COCCO)c(=O)[nH]1 [ACYCLOVIR] | 40 µg/mL | 0.02 µg/mL (≈ 0.0888 µM) | 40 µg/mL (≈ 178 µM) | 240 µg/mL (≈ 1070 µM) | > 110 µg/mL |  | > 40 µg/mL
Cn1cc(C(=O)c2ccc(N)cc2)cc1/C=C/C(=O)O | >1000 µg/mL | > 1000 µg/mL | 250 µg/mL (≈ 925 µM) | > 1000 µg/mL | 1000 µg/mL (≈ 3700 µM) | 1000 µg/mL (≈ 3700 µM) | > 1000 µg/mL
Cn1cc(C(=O)c2ccc([N+](=O)[O-])cc2)cc1/C=C/C(=O)O | 15 µg/mL | 50 µg/mL (≈ 167 µM) | 50 µg/mL (≈ 167 µM) | 60 µg/mL (≈ 200 µM) | 15 µg/mL (≈ 50 µM) | 50 µg/mL (≈ 167 µM) | > 100 µg/mL
CCOC(=O)/C=C/c1cc(C(=O)c2ccccc2)cn1C | 2 µg/mL | 30 µg/mL (≈ 106 µM) | 30 µg/mL (≈ 106 µM) | 4 µg/mL (≈ 14.1 µM) | 30 µg/mL (≈ 106 µM) | 30 µg/mL (≈ 106 µM) | 30 µg/mL (≈ 106 µM)
CN(C)c1ccc(C(=O)c2cc(/C=C/C(=O)O)n(C)c2)cc1 | 125 µg/mL | > 250 µg/mL | > 250 µg/mL | > 250 µg/mL | > 250 µg/mL | 125 µg/mL (≈ 419 µM) | > 500 µg/mL
Cn1cc(C(=O)c2ccc(Cl)cc2)cc1/C=C/C(=O)O | 30 µg/mL | 500 µg/mL (≈ 1730 µM) | > 250 µg/mL | 125 µg/mL (≈ 431 µM) | 100 µg/mL (≈ 345 µM) | > 500 µg/mL | 250 µg/mL (≈ 863 µM)
Cc1ccc(C(=O)c2ccn(/C=C/C(=O)O)c2)cc1 | 30 µg/mL | 100 µg/mL (≈ 392 µM) | 8 µg/mL (≈ 31.3 µM) | 125 µg/mL (≈ 490 µM) | 100 µg/mL (≈ 392 µM) | 60 µg/mL (≈ 235 µM) | > 125 µg/mL
CCOC(=O)/C=C/c1cc(C(=O)c2ccc(OC)cc2)cn1C | 8 µg/mL | 15 µg/mL (≈ 47.9 µM) | 8 µg/mL (≈ 25.5 µM) | 15 µg/mL (≈ 47.9 µM) | 20 µg/mL (≈ 63.8 µM) | 4 µg/mL (≈ 12.8 µM) | 15 µg/mL (≈ 47.9 µM)
Cn1cc(C(=O)c2ccc(F)cc2)cc1/C=C/C(=O)O | 15 µg/mL | 60 µg/mL (≈ 220 µM) | 30 µg/mL (≈ 110 µM) | 60 µg/mL (≈ 220 µM) | 100 µg/mL (≈ 366 µM) | 50 µg/mL (≈ 183 µM) | > 50 µg/mL
Cn1cc(C(=O)c2ccc(Cl)cc2)cc1/C=C/C(=O)NO | 15 µg/mL | 30 µg/mL (≈ 98.4 µM) | 20 µg/mL (≈ 65.6 µM) | 30 µg/mL (≈ 98.4 µM) | 30 µg/mL (≈ 98.4 µM) | 15 µg/mL (≈ 49.2 µM) | > 30 µg/mL
CCOC(=O)/C=C/c1cc(C(=O)c2ccc(F)cc2)cn1C | 4 µg/mL | 10 µg/mL (≈ 33.2 µM) | 10 µg/mL (≈ 33.2 µM) | 15 µg/mL (≈ 49.8 µM) | 10 µg/mL (≈ 33.2 µM) | 50 µg/mL (≈ 166 µM) | 50 µg/mL (≈ 166 µM)
Cn1cc(C(=O)c2ccccc2)cc1/C=C/C(=O)O | 250 µg/mL | > 500 µg/mL | 250 µg/mL (≈ 979 µM) | > 250 µg/mL | > 500 µg/mL | 250 µg/mL (≈ 979 µM) | 500 µg/mL (≈ 1960 µM)
COc1ccc(C(=O)c2cc(/C=C/C(=O)O)n(C)c2)cc1 | 500 µg/mL | > 500 µg/mL | 350 µg/mL (≈ 1230 µM) | > 500 µg/mL | 500 µg/mL (≈ 1750 µM) | 250 µg/mL (≈ 876 µM) | 1000 µg/mL (≈ 3510 µM)
Cn1cc(C(=O)c2ccc([N+](=O)[O-])cc2)cc1/C=C/C(=O)NO | 15 µg/mL | 15 µg/mL (≈ 47.6 µM) | 25 µg/mL (≈ 79.3 µM) | 30 µg/mL (≈ 95.2 µM) | 15 µg/mL (≈ 47.6 µM) | 25 µg/mL (≈ 79.3 µM) | > 50 µg/mL
CCOC(=O)/C=C/c1cc(C(=O)c2ccc([N+](=O)[O-])cc2)cn1C | 2 µg/mL | 125 µg/mL (≈ 381 µM) | 60 µg/mL (≈ 183 µM) | 8 µg/mL (≈ 24.4 µM) | 60 µg/mL (≈ 183 µM) |  | 
